Columns and labels:
[1] = Plasma clearance in dog at 0.4 mg/kg, iv; assay type: ADME, organism-based, Canis lupus familiaris; design: dose 0.4 mg/kg, route intravenous
Outline: (§1)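 Given intravenously to dogs at 0.4 mpk, with DMSO as the vehicle.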

[2] = Half life in dog at 0.4 mg/kg, iv; assay type: ADME, organism-based, Canis lupus familiaris; design: dose 0.4 mg/kg, route intravenous; conditions: in vivo; outline: as §1
[3] = Plasma clearance in rat at 1 mg/kg, iv; assay type: ADME, organism-based; design: dose 1 mg/kg, route intravenous
Outline: (§2)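 Given intravenously to rats at 1 mpk, with DMSO as the vehicle.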

[4] = Half life in rat at 1 mg/kg, iv; assay type: ADME, organism-based; design: dose 1 mg/kg, route intravenous; conditions: in vivo; outline: as §2
Canis familiaris = assay: Ratio of AUC's for parent compound after prodrug dosing and parent compound dosing in dog at 0.4 mg/kg, iv; assay type: ADME, organism-based, Canis lupus familiaris; design: dose 0.4 mg/kg, route intravenous; conditions: in vivo
Outline: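 Prodrug and parent were each given intravenously in DMSO to dogs at 0.4 mpk. The value is the AUC of parent after prodrug dosing divided by the AUC after direct parent dosing, expressed as a percentage.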

Rattus norvegicus = assay: Ratio of AUC's for parent compound after prodrug dosing and parent compound dosing in rat at 1 mg/kg, iv; assay type: ADME, organism-based; design: dose 1 mg/kg, route intravenous; conditions: in vivo
Outline: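 Prodrug and parent were each given intravenously in DMSO to rats at 1 mpk. The value is the AUC of parent after prodrug dosing divided by the AUC after direct parent dosing, expressed as a percentage.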

[5] = biological target: T1, Kinesin-like protein KIF11 (Homo sapiens, UniProt P52732); assay: Inhibition of KSP by ATPase assay
T1 sequence (P52732 whole entry): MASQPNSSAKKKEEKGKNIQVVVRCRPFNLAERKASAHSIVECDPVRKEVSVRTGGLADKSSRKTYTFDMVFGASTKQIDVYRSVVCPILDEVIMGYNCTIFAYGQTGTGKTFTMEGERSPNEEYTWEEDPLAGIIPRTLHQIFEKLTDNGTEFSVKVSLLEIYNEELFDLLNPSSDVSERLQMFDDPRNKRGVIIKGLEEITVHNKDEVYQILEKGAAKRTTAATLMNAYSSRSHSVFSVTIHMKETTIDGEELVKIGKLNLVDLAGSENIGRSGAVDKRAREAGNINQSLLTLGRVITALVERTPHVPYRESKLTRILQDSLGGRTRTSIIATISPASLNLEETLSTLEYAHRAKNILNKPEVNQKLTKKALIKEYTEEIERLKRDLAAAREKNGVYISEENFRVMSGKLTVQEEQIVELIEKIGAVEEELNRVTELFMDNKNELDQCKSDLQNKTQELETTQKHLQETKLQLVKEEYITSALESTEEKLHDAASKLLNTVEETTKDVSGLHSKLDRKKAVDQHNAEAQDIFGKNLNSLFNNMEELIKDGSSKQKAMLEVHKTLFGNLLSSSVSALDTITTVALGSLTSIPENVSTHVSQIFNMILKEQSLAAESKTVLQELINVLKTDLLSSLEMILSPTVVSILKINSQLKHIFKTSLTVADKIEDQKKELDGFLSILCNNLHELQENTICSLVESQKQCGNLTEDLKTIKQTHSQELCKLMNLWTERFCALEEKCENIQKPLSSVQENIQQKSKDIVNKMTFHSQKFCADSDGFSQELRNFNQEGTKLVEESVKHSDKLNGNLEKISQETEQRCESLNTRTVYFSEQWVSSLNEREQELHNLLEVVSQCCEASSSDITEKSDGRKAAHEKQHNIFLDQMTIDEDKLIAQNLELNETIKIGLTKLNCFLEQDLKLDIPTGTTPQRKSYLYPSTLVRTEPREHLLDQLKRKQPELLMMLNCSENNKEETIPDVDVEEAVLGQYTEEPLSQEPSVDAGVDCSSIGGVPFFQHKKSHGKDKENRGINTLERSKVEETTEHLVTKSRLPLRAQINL

A2780 = assay: Mitotic arrest in A2780 cells; assay type: functional, cell-based; conditions: Homo sapiens
Outline: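 M-phase arrest read out by antibody-based detection of phosphonucleolin. Values are the average of at least two determinations, with standard deviations of 25–50%.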

[6] = biological target: Voltage-gated inwardly rectifying potassium channel KCNH2 (Homo sapiens, UniProt Q12809); assay: Inhibitory activity against human hERG receptor expressed in HEK cells
Voltage-gated inwardly rectifying potassium channel KCNH2, sequence (Q12809 whole entry): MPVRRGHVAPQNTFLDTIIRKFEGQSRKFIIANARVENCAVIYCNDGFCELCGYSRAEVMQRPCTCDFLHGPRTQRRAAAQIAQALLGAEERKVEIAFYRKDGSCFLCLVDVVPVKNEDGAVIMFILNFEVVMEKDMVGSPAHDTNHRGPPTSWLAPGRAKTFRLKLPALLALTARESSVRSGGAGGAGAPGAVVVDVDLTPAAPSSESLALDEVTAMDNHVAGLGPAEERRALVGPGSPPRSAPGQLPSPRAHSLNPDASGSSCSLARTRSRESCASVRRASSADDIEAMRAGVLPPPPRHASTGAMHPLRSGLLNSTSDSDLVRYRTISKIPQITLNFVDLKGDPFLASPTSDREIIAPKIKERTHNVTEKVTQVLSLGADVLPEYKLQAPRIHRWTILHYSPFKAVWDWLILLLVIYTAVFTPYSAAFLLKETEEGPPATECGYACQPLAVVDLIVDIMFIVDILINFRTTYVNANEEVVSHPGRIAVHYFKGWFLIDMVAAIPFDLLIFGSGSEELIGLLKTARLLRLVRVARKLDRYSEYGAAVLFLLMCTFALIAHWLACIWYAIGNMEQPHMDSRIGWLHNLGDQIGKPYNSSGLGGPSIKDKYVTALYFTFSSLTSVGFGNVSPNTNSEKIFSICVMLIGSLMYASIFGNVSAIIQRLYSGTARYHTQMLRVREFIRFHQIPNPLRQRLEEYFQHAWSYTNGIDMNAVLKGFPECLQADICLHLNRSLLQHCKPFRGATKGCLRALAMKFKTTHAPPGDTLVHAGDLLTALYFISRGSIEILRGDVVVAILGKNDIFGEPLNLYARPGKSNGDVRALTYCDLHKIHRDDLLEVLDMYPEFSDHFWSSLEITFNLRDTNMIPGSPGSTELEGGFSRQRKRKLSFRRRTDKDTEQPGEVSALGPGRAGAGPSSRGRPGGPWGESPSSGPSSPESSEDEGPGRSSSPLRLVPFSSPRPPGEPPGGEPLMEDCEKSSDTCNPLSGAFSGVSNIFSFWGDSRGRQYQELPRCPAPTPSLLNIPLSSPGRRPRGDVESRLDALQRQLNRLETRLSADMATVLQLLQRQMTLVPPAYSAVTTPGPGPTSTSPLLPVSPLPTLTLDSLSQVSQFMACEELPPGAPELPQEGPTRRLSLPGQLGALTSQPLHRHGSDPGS

| half-life [2] [min] | half-life [4] [min] | IC50 [5] [nM] | EC50 (A2780) [nM] | Compound | further results |
| --- | --- | --- | --- | --- | --- |
| 168 | 18 |  |  | CC(C)(C)[C@H](NC(=O)OCCO)C(=O)N1CC(c2cc(F)ccc2F)=C[C@H]1c1ccccc1 | clearance [1]: 11 mL/min/kg; clearance [3]: 68 mL/min/kg; Ratio AUC (Canis familiaris): 38%; Ratio AUC (Rattus norvegicus): 57% |
| 90 | 18 | 7 | 22 | CN(C)C(=O)N1CC(c2cc(F)ccc2F)=C[C@H]1c1cccc(O)c1 | clearance [1]: 13 mL/min/kg; clearance [3]: 68 mL/min/kg |
|  |  | 0.5 | 3 | N[C@H](C(=O)N1CC(c2cc(F)ccc2F)=C[C@H]1c1cccc(O)c1)C1CC1 |  |
|  |  | 1.2 | 3.3 | CC(C)[C@H](N)C(=O)N1CC(c2cc(F)ccc2F)=C[C@H]1c1cccc(O)c1 |  |
|  |  | 5.5 | 8.5 | CN(C(=O)N1CC(c2cc(F)ccc2F)=CC1c1cccc(O)c1)C1CCNCC1 (racemic) |  |
|  |  | 1.3 | 2.6 | CC(C)(C)[C@H](O)C(=O)N1CC(c2cc(F)ccc2F)=C[C@H]1c1cccc(O)c1 |  |
|  |  | 2.9 | 3.1 | O=C([C@@H](O)C1CC1)N1CC(c2cc(F)ccc2F)=C[C@H]1c1cccc(O)c1 |  |
|  |  | 13 | 37 | CC(C)(C)C(=O)N1CC(c2cc(F)ccc2F)=C[C@H]1c1cccc(O)c1 | IC50 [6]: 7800 nM |
| < 6 | < 6 |  |  | CC(C)(C)[C@H](NC(=O)OCCOP(=O)(O)O)C(=O)N1CC(c2cc(F)ccc2F)=C[C@H]1c1ccccc1 |  |
|  |  | 4 | 9.1 | CN(CCO)C(=O)N1CC(c2cc(F)ccc2F)=C[C@H]1c1cccc(O)c1 |  |

| Compound | half-life [2] [min] | half-life [4] [min] | IC50 [5] [nM] | EC50 (A2780) [nM] | further results |
| --- | --- | --- | --- | --- | --- |
| CN(C)C(=O)N1CC(c2cc(F)ccc2F)=C[C@H]1c1cccc(OP(=O)(O)O)c1 | 15 | 9 |  |  |  |
